Bioassay records deposited in PubChem by several laboratories.
MEKK3 PB1 HTS – modulators of MEKK3-MEK5 PB1 binding, primary screen, biochemical, wildtype MEKK3, multiplex bead flow cytometry, Alexa488-MEK5; binding response (% of control), % at 10 µM; 290,000 compounds, 1.4% hits; bead-based flow cytometry, Alexa488-MEK5 binding to MEKK3; actives lie on both sides; 0 = blocked by unlabeled MEK5, 100 = vehicle;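 active = binding response more than 3 SD above or below the average of its plate-row segment, actives on both sides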;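 also: Alexa488 bead fluorescence after subtracting the streptavidin-only scavenger bead signal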
Target sequence (Q99759 whole entry, looked up): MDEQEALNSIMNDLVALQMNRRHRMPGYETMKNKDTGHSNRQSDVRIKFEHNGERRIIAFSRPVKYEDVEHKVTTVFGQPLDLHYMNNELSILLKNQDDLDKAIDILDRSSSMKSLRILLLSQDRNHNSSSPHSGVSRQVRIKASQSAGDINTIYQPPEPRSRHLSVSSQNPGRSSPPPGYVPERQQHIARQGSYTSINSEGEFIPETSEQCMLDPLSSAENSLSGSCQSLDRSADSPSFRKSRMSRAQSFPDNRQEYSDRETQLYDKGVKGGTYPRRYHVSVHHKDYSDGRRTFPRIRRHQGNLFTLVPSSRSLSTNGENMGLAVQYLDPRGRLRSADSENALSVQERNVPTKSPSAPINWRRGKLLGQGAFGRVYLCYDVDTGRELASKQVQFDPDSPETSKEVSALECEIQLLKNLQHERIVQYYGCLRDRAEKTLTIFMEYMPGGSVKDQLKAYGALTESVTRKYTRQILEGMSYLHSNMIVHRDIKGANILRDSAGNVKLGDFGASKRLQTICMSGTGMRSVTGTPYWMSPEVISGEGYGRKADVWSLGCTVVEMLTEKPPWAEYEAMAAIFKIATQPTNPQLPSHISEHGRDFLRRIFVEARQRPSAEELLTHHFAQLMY
UBC13 inh – UBC13 polyubiquitin chain formation inhibitors, primary screen, biochemical, TR-FRET, uHTS; Ubiquitin-conjugating enzyme E2 N (Homo sapiens), P61088; inhibition, % at 20 µM; 330,000 compounds, 0.47% hits; AID 485273, 2010; in the data active = inhibition above about 45%, passing the limit was not always enough
Target sequence (P61088 whole entry, looked up): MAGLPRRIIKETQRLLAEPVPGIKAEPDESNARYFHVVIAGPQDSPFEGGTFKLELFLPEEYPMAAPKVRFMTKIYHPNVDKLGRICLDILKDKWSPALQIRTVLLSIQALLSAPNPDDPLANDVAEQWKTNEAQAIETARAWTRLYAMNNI
MEKK2mut PB1 HTS – MEK5 binding signal on mutant MEKK2 PB1, primary screen, biochemical, multiplex bead flow cytometry, Alexa488-MEK5. Alexa488-MEK5 binding to MEKK2 mutant. percent response, % at 10 µM. 290,000 compounds, 0.35% hits. AID 1530, 2009; in the data active = percent response above about 24%, passing the limit was not always enough
Apaf-1 inh – inhibitors of human Apaf-1 apoptosome, primary screen, biochemical, DEVD-Rh110 fluorescence, uHTS; reconstituted apoptosome caspase-3 activity; inhibition, % at 20 µM; 330,000 compounds, 0.71% hits; AID 489030, 2010; active = inhibition of at least 40% at 20 µM;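 also: plate controls were DMSO wells for no effect and DEVD-CHO caspase inhibitor wells for full effect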
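Assay system: Apoptosome proteins | Medium: pH 7.5 Hepes buffer with CHAPS, BSA, DTT | Also added: Cytochrome c and DEVD-Rh110 substrate | Times: 30 min plus 50 min, RT | Detection: Rhodamine 110 fluorescence at Ex 480/Em 540 nm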
MEKK2 WT-MEK5 – modulators of MEK5 binding to wildtype MEKK2, primary screen, biochemical, multiplex bead flow cytometry, Alexa488-MEK5; 290,000 compounds, 1.1% hits; Alexa488-MEK5 binding to MEKK2 WT; actives lie on both sides; binding response (% of control), % at 10 µM; in the data active = binding response below about 67% or above about 130%
Pemphigus Ab inh – inhibitors of pemphigus antibody binding to DSG3, primary screen, biochemical, bead-based, flow cytometry, scFv-GFP; AID 588358, 2011; DSG3-coupled beads, scFv-anti-DSG3-GFP binding; hits give low values; 310,000 compounds, 0.48% hits; binding (percent of control), % at 10 µM; Desmoglein-3 (Homo sapiens), P32926;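 active = binding more than 3 SD below its plate's average and above zero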;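 also: hits lower antibody fragment binding to DSG3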
MEKK2wt confirm – modulators of MEK5 binding to wildtype MEKK2, confirmation, biochemical, single concentration, multiplex bead flow cytometry; shares compounds with MEKK3 PB1 HTS; Alexa488-MEK5 binding to MEKK2 WT; actives lie on both sides; binding response (% of control), % at 10 µM; 5,900 compounds, 2.4% hits; AID 1892, 2009; in the data active = binding response below about 16% or above about 210%; inactive = in between
MEKK2mut-MEK5 – mutant MEKK2 PB1-MEK5 binding signal retest – biochemical, single concentration, multiplex bead flow cytometry, confirmation. shares compounds with MEKK3 PB1 HTS. Alexa488-MEK5 binding to MEKK2 mutant. percent response, % at 10 µM. 5,900 compounds, 2% hits; in the data active = percent response mostly above about 71%, no sharp cut-off; inactive = mostly below about 38%;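 also: higher means compound restores mutant binding toward wildtype level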
MEKK3-MEK5 inh – MEKK3 wild-type PB1 binding to MEK5, inhibitors, confirmation, biochemical, bead multiplex flow cytometry, single concentration, wildtype; 5,900 compounds, 1.8% hits; shares compounds with MEKK3 PB1 HTS; Alexa488-MEK5 binding to MEKK3; hits give low values; binding response (% of control), % at 10 µM;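 active = binding response below 72% of control, or above a set upper limit, though filed actives all read lower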;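 also: 100% = DMSO only wells and 0% = binding blocked by excess unlabeled MEK5; lower values mean stronger disruption of MEK5 binding to MEKK3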
An asterisk follows results filed as active; i = inactive; / = no result shown; + = active, no number; [ ] = remark or other dose. Hits are enriched below; roughly 3.2% of the tested compounds scored in any of these assays.

SMILES | MEKK3 PB1 HTS | UBC13 inh | MEKK2mut PB1 HTS | Apaf-1 inh | MEKK2 WT-MEK5 | Pemphigus Ab inh | MEKK2wt confirm | MEKK2mut-MEK5 | MEKK3-MEK5 inh
COCC(=O)Nc1cc(C)c2c(=O)oc3ccccc3c2n1 | 102.0 | 5.5 | -3.0 | 1.5 | 99.0 | 100.2 | / | / | /
CN1CCc2nc(SCc3ccc(C(C)(C)C)cc3)c(C#N)cc2C1 | 110.0 | 26.8 | 17.0 | 13.1 | 142.0* | 92.3 | 137.0 | 20.0 | 104.0
Cc1occc1-c1nnc(SCC(=O)N2CCCC(C)C2)o1 (stereo unspecified) | / | 1.8 | / | -0.4 | / | 95.5 | / | / | /
NC(=O)c1ccc(NC(=O)COC(=O)CCN=C2NS(=O)(=O)c3ccccc32)cc1 | / | 6.9 | / | -5.8 | / | 99.0 | / | / | /
COC(=O)c1sccc1NC(=O)Nc1ccc(F)cc1F | 103.0 | 2.8 | -5.0 | 10.9 | 99.0 | 99.9 | / | / | /
COCCNC(=S)NC1CC2CCCC(C1)N2Cc1cccs1 (stereo unspecified) | 82.0*[inhibitor] | -3.1 | -10.0 | -2.9 | 86.0 | 100.9 | 99.0 | -2.0 | 97.0
CN(C)S(=O)(=O)c1ccc(C(=O)Nc2cc(S(=O)(=O)Nc3ccccc3Cl)ccc2N2CCCCC2)cc1 | 94.0 | -20.8 | -3.0 | -8.2 | 94.0 | 108.5 | / | / | /
COCCCNC(=S)NNC(=O)c1ccccc1Br | 101.0 | -4.8 | 2.0 | -6.5 | 105.0 | 109.0 | / | / | /
Cc1ccc(S(=O)(=O)NCC(=O)NCC2COc3ccccc3O2)cc1C (stereo unspecified) | / | -4.7 | / | 4.0 | / | 91.2 | / | / | /
Cc1nc2nc(-c3ccccc3)cn2nc1C | 100.0 | 14.2 | 0.0 | 2.3 | 101.0 | 97.9 | / | / | /
CCOC(=O)c1c(CSC(=N)N)n(-c2ccc(C)cc2)c2cc(Br)c(OC(C)=O)cc12 | 102.0 | 56.2* | 70.0* | 45.8* | 232.0* | / | 212.0* | 55.0 | 108.0
C/C(=N/NC(=O)c1ccncc1)c1cc2ccc(O)cc2oc1=O | 103.0 | -0.9 | 16.0 | 7.6 | 156.0* | / | 88.0 | -9.0 | 91.0
CCOC(=O)c1c(C)[nH]c(C(=O)CN(C)CC(=O)Nc2ccccc2Cl)c1C | / | 19.8 | / | 20.1 | / | / | / | / | /
O=C(NCCNC(=O)c1cc(OCC(F)(F)F)ccc1OCC(F)(F)F)Nc1cccc(C(F)(F)F)c1 | 103.0 | -1.4 | 11.0 | 14.2 | 142.0* | 107.8 | 111.0 | 4.0 | 103.0
COC(=O)c1cc(S(=O)(=O)NCCN2CCN(c3ccccc3F)CC2)c[nH]1 | 99.0 | 5.8 | 4.0 | -4.6 | 100.0 | / | / | / | /
O=C(NCCCN1CCCCCC1)C1CC(=O)N(CCc2ccccc2)C1 (stereo unspecified) | 81.0 | 40.4 | 25.0* | 17.4 | 147.0* | 110.9 | 154.0 | 25.0 | 94.0
CC1CC(C)CN(S(=O)(=O)c2ccc(NC(=O)[C@@H]3CCCN3C(=O)c3cccs3)cc2)C1 (stereo partly specified) | / | -18.8 | / | 16.6 | / | 105.9 | / | / | /
CC(C)(C)CC(C)(C)n1nnnc1N | / | / | / | / | / | 114.1 | / | / | /
O=C(CCl)NC(=O)NC12CC3CC(CC(C3)C1)C2 | 100.0 | / | -2.0 | / | 102.0 | 102.4 | / | / | /
Brc1cccc(CN2CCCCCC2)c1 | 100.0 | 1.5 | 0.0 | -8.0 | 106.0 | 98.3 | / | / | /
COc1ccc(C(=O)NCCCCc2ccccc2)cc1 | / | 4.1 | / | -1.2 | / | 105.6 | / | / | /
CCN1C(=NCCc2cccs2)N[C@@H](c2cccs2)C(C(=O)OC)=C1C | 100.0 | 16.7 | 3.0 | 22.3 | 110.0 | 114.3 | / | / | /
O=[N+]([O-])c1ccc(N2CCNCC2)cc1Sc1nc2ccccc2[nH]1 | 104.0 | 2.7 | 19.0 | -3.2 | 144.0* | 95.7 | 107.0 | -1.0 | 102.0
CC(C)=N/N=C(/c1ccc([N+](=O)[O-])cc1)C12CN3CN(CN(C3)C1)C2 | 148.0* | -5.0 | + | -10.0 | / | 85.6 | 100.0 | -6.0 | 103.0
CC(NC(=O)Nc1ccc(F)cc1)C(c1cccs1)N1CCCC1 (stereo unspecified) | 142.0* | -10.7 | 1.0 | -10.6 | 117.0 | 92.0 | 109.0 | 3.0 | 105.0
SMILES | MEKK3 PB1 HTS | UBC13 inh | MEKK2mut PB1 HTS | Apaf-1 inh | MEKK2 WT-MEK5 | Pemphigus Ab inh | MEKK2wt confirm | MEKK2mut-MEK5 | MEKK3-MEK5 inh
O=C(CNc1ccccc1)N/N=C/c1ccc([N+](=O)[O-])cc1 | 134.0* | -33.9 | 0.0 | -2.2 | 106.0 | 105.7 | 100.0 | 3.0 | 102.0
COc1ccc(NC(=O)Cn2c(=O)n(CC3CCCO3)c(=O)c3ccccc32)c(OC)c1 (stereo unspecified) | 100.0 | 20.8 | -2.0 | -22.3 | 92.0 | 99.6 | / | / | /
O=C(Nc1ccc(S(=O)(=O)Nc2nccs2)cc1)c1cnc(Cl)c(Cl)c1 | 46.0*[inhibitor] | -6.4 | -8.0 | 13.6 | 54.0 | 124.4 | 104.0 | -2.0 | 103.0
CCN1CCN(Cc2ccc(NC(=O)c3ccc(C)c(NC(=O)c4ccnnc4)c3)cc2C(F)(F)F)CC1 | 81.0*[inhibitor] | 0.0 | -6.0 | -1.9 | 99.0 | 102.1 | 112.0 | 5.0 | 103.0
NS(=O)(=O)c1ccc(NS(=O)(=O)c2ccc(NC(=S)Nc3ccccc3)cc2)cc1 | 4.0*[inhibitor] | -2.3 | 1.0 | 3.5 | 99.0 | 82.7 | 101.0 | -6.0 | 102.0
O=S(=O)(c1ccc(Cl)cc1)N1CCc2ccccc21 | 102.0 | -0.6 | 46.0* | 6.2 | 66.0 | 151.3 | 104.0 | 3.0 | 103.0
Cc1ccc(Cc2c(C)c(C#N)c3[nH]c4ccccc4n3c2=O)cc1 | 102.0 | 2.7 | 4.0 | 5.8 | 101.0 | 87.8 | / | / | /
CC/C(=N/NC(=O)c1ccc2c(c1)OCO2)c1ccccc1O | / | 5.5 | / | -11.3 | / | 109.0 | / | / | /
CCOC(=O)CCC(NC(=O)CCCCCCCCC(=O)NC(CCC(=O)OCC)C(=O)OCC)C(=O)OCC (stereo unspecified) | 107.0 | 3.4 | 1.0 | 4.8 | 110.0 | 95.2 | / | / | /
COc1cccc(C(=O)NC(=S)Nc2ccc(Cl)cc2C(=O)O)c1 | 131.0* | 19.6 | 25.0 | -6.2 | 130.0 | 97.2 | 100.0 | 3.0 | 103.0
Cc1cc[n+](C(C)C(=O)c2ccc(-c3ccccc3)cc2)cc1 (stereo unspecified) | 106.0 | 3.9 | 29.0 | 14.6 | 152.0* | 109.1 | 101.0 | -2.0 | 97.0
